ChEMBL document CHEMBL1136954, “Toward the back-up of boceprevir (SCH 503034): discovery of new extended P4-capped ketoamide inhibitors of hepatitis C virus NS3 serine protease with improved potency and pharmacokinetic profiles” (J Med Chem, 2009)

How the values were obtained:
Hepatitis C virus = assay: Antiviral activity against Hepatitis C virus genotype 1 infected in human hepatocytes by replicon assay; assay type: functional, Hepacivirus hominis; conditions: genotype 1, Hepatocyte
Outline: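 HCV genotype 1 replicon cell assay; EC90 reported, within 3-fold at 95% confidence for a single assay and within 2-fold for multiple assays.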

[1] = Inhibition of HCV NS4A-tethered single chain NS3 serine protease by spectrophotometric assay; parameters: species or system Hepacivirus hominis
Outline: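 Continuous assay with NS4A-tethered single-chain NS3 serine protease; potency given as Ki*.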

[2] = Cytotoxicity against human hepatocytes assessed as effect on GAPDH RNA level […]; assay type: cell-based, Hepatocyte
Outline: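 Counter-screen for cellular toxicity measuring GAPDH; CC50 reported.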

| Structure (SMILES) | Ki [1] | EC90 (Hepatitis C virus) | CC50 [2] |
| --- | --- | --- | --- |
| C=CCNC(=O)C(=O)C(CCCC)NC(=O)[C@@H]1[C@@H]2[C@H](CN1C(=O)[C@@H](NC(=O)N[C@H](C(=O)C1CC1)C1CCCCC1)C(C)(C)C)C2(C)C (mixture of isomers) | 38 nM | 900 nM | > 5000 nM |
| CC(C)[C@@](C)(NC(=O)N[C@H](C(=O)N1C[C@H]2[C@@H]([C@H]1C(=O)NC(CC1CC1)C(=O)C(N)=O)C2(C)C)C(C)(C)C)C(=O)OCc1ccccc1 (mixture of isomers) | 290 nM | – | > 5000 nM |
| CC(C)(NC(=O)N[C@H](C(=O)N1C[C@H]2[C@@H]([C@H]1C(=O)NC(CC1CC1)C(=O)C(N)=O)C2(C)C)C(C)(C)C)C(=O)OCc1ccccc1 (mixture of isomers) | 210 nM | 1480 nM | > 5000 nM |
| CC(C)[C@H](NC(=O)N[C@H](C(=O)N1C[C@H]2[C@@H]([C@H]1C(=O)NC(CC1CC1)C(=O)C(N)=O)C2(C)C)C(C)(C)C)C(=O)O[C@H](C)c1ccccc1 (mixture of isomers) | 80 nM | 600 nM | > 5000 nM |
| CC(C)(C)[C@H](NC(=O)NC1(C(=O)OCc2ccccc2)CCCC1)C(=O)N1C[C@H]2[C@@H]([C@H]1C(=O)NC(CC1CC1)C(=O)C(N)=O)C2(C)C (mixture of isomers) | 58 nM | 30 nM | > 5000 nM |
| C[C@@H](OC(=O)C1(NC(=O)N[C@H](C(=O)N2C[C@H]3[C@@H]([C@H]2C(=O)NC(CC2CC2)C(=O)C(N)=O)C3(C)C)C(C)(C)C)CCCCC1)c1ccccc1 (mixture of isomers) | 80 nM | 600 nM | > 5000 nM |
| CC(C)(C)[C@H](NC(=O)NC1(C(=O)NS(=O)(=O)c2ccccc2)CCCCC1)C(=O)N1C[C@H]2[C@@H]([C@H]1C(=O)NC(CC1CC1)C(=O)C(N)=O)C2(C)C (mixture of isomers) | 110 nM | 5000 nM | > 5000 nM |
| CC(C)(C)[C@H](NC(=O)NC1(C(=O)NCc2ccccc2)CCCCC1)C(=O)N1C[C@H]2[C@@H]([C@H]1C(=O)NC(CC1CC1)C(=O)C(N)=O)C2(C)C (mixture of isomers) | 44 nM | 5000 nM | > 5000 nM |
| CC(C)[C@H](NC(=O)N[C@H](C(=O)N1C[C@H]2[C@@H]([C@H]1C(=O)NC(CC1CC1)C(=O)C(N)=O)C2(C)C)C(C)(C)C)[C@H](O)c1ccccc1 (mixture of isomers) | 77 nM | – | > 5000 nM |
| CC(C)(C)[C@H](NC(=O)NC1(C(=O)OCc2ccoc2)CCCCC1)C(=O)N1C[C@H]2[C@@H]([C@H]1C(=O)NC(CC1CC1)C(=O)C(N)=O)C2(C)C (mixture of isomers) | 39 nM | 20 nM | > 5000 nM |
| C=CCNC(=O)C(=O)C(CC1CC1)NC(=O)[C@@H]1[C@@H]2[C@H](CN1C(=O)[C@@H](NC(=O)N[C@H](C(=O)C1CC1)C1CCCCC1)C(C)(C)C)C2(C)C (mixture of isomers) | 27 nM | 450 nM | > 5000 nM |
| CC(C)(C)[C@H](NC(=O)NC1(C(=O)OCc2ccccc2)CC1)C(=O)N1C[C@H]2[C@@H]([C@H]1C(=O)NC(CC1CC1)C(=O)C(N)=O)C2(C)C (mixture of isomers) | 170 nM | 1000 nM | > 5000 nM |
| CO/N=C(\c1ccccc1)[C@@H](NC(=O)N[C@H](C(=O)N1C[C@H]2[C@@H]([C@H]1C(=O)NC(CC1CC1)C(=O)C(N)=O)C2(C)C)C(C)(C)C)C(C)C (mixture of isomers) | 50 nM | – | > 5000 nM |
| C=C(c1ccccc1)[C@@H](NC(=O)N[C@H](C(=O)N1C[C@H]2[C@@H]([C@H]1C(=O)NC(CC1CC1)C(=O)C(N)=O)C2(C)C)C(C)(C)C)C(C)C (mixture of isomers) | 50 nM | – | > 5000 nM |
| CC(C)[C@@H](Cc1ccccc1)NC(=O)N[C@H](C(=O)N1C[C@H]2[C@@H]([C@H]1C(=O)NC(CC1CC1)C(=O)C(N)=O)C2(C)C)C(C)(C)C (mixture of isomers) | 59 nM | – | > 5000 nM |
| CO[C@H](c1ccccc1)[C@@H](NC(=O)N[C@H](C(=O)N1C[C@H]2[C@@H]([C@H]1C(=O)NC(CC1CC1)C(=O)C(N)=O)C2(C)C)C(C)(C)C)C(C)C (mixture of isomers) | 60 nM | – | > 5000 nM |
| COC(=O)C1(NC(=O)N[C@H](C(=O)N2C[C@H]3[C@@H]([C@H]2C(=O)NC(CC2CC2)C(=O)C(N)=O)C3(C)C)C(C)(C)C)CCCCC1 (mixture of isomers) | 30 nM | 200 nM | > 5000 nM |
| CC(C)(C)[C@H](NC(=O)NC1(C(=O)OCC2CC2)CCCCC1)C(=O)N1C[C@H]2[C@@H]([C@H]1C(=O)NC(CC1CC1)C(=O)C(N)=O)C2(C)C (mixture of isomers) | 39 nM | 60 nM | > 5000 nM |
| CC(C)(C)[C@H](NC(=O)NC1(C(=O)OCc2ccsc2)CCCCC1)C(=O)N1C[C@H]2[C@@H]([C@H]1C(=O)NC(CC1CC1)C(=O)C(N)=O)C2(C)C (mixture of isomers) | 31 nM | 20 nM | > 5000 nM |
| CC(C)(C)[C@H](NC(=O)NC1(C(=O)OCc2ccco2)CCCCC1)C(=O)N1C[C@H]2[C@@H]([C@H]1C(=O)NC(CC1CC1)C(=O)C(N)=O)C2(C)C (mixture of isomers) | 28 nM | 30 nM | > 5000 nM |
| CC(C)[C@](C)(NC(=O)N[C@H](C(=O)N1C[C@H]2[C@@H]([C@H]1C(=O)NC(CC1CC1)C(=O)C(N)=O)C2(C)C)C(C)(C)C)C(=O)OCc1ccccc1 (mixture of isomers) | 44 nM | 500 nM | > 5000 nM |
| CC(C)(C)[C@H](NC(=O)NC1(COC(=O)c2ccccc2)CCCCC1)C(=O)N1C[C@H]2[C@@H]([C@H]1C(=O)NC(CC1CC1)C(=O)C(N)=O)C2(C)C (mixture of isomers) | 120 nM | 1000 nM | > 5000 nM |
| CC(C)(C)[C@H](NC(=O)NC1(C(=O)c2ccccc2)CCCCC1)C(=O)N1C[C@H]2[C@@H]([C@H]1C(=O)NC(CC1CC1)C(=O)C(N)=O)C2(C)C (mixture of isomers) | 100 nM | 2000 nM | > 5000 nM |

Stronger by Ki [1], values ahead:

| Ki [1] | Structure (SMILES) | EC90 (Hepatitis C virus) | CC50 [2] |
| --- | --- | --- | --- |
| 10 nM | CC(C)(C)[C@H](NC(=O)N[C@H](C(=O)OCc1ccccc1)C1CC1)C(=O)N1C[C@H]2[C@@H]([C@H]1C(=O)NC(CC1CC1)C(=O)C(N)=O)C2(C)C (mixture of isomers) | 20 nM | > 5000 nM |
| 9 nM | CC(C)(C)[C@H](NC(=O)N[C@H](C(=O)OCc1ccccc1)C1CCCC1)C(=O)N1C[C@H]2[C@@H]([C@H]1C(=O)NC(CC1CC1)C(=O)C(N)=O)C2(C)C (mixture of isomers) | 25 nM | > 5000 nM |
| 10 nM | CC(C)(C)[C@H](NC(=O)N[C@H](C(=O)OCc1ccccc1)C1CCCCC1)C(=O)N1C[C@H]2[C@@H]([C@H]1C(=O)NC(CC1CC1)C(=O)C(N)=O)C2(C)C (mixture of isomers) | 20 nM | > 5000 nM |
| 9 nM | CC(C)(C)[C@H](NC(=O)NC1(C(=O)O)CCCCC1)C(=O)N1C[C@H]2[C@@H]([C@H]1C(=O)NC(CC1CC1)C(=O)C(N)=O)C2(C)C (mixture of isomers) | 5000 nM | > 5000 nM |
| 13 nM | CC(C)[C@H](NC(=O)N[C@H](C(=O)N1C[C@H]2[C@@H]([C@H]1C(=O)NC(CC1CC1)C(=O)C(N)=O)C2(C)C)C(C)(C)C)C(=O)OCc1ccccc1 (mixture of isomers) | 35 nM | > 5000 nM |
| 10 nM | CC(C)[C@H](NC(=O)N[C@H](C(=O)N1C[C@H]2[C@@H]([C@H]1C(=O)NC(CC1CC1)C(=O)C(N)=O)C2(C)C)C(C)(C)C)c1nnn[nH]1 (mixture of isomers) | 1000 nM | > 5000 nM |
| 6 nM | CC(C)[C@H](NC(=O)N[C@H](C(=O)N1C[C@H]2[C@@H]([C@H]1C(=O)NC(CC1CC1)C(=O)C(N)=O)C2(C)C)C(C)(C)C)C(=O)NS(=O)(=O)c1ccccc1 (mixture of isomers) | 5000 nM | > 5000 nM |
| 12 nM | CC(C)[C@H](NC(=O)N[C@H](C(=O)N1C[C@H]2[C@@H]([C@H]1C(=O)NC(CC1CC1)C(=O)C(N)=O)C2(C)C)C(C)(C)C)C(=O)C(C)(C)C (mixture of isomers) | 200 nM | > 5000 nM |
| 14 nM | CC(=O)[C@@H](NC(=O)N[C@H](C(=O)N1C[C@H]2[C@@H]([C@H]1C(=O)NC(CC1CC1)C(=O)C(N)=O)C2(C)C)C(C)(C)C)C(C)C (mixture of isomers) | 400 nM | > 5000 nM |
| 9 nM | CC1(NC(=O)N[C@H](C(=O)N2C[C@H]3[C@@H]([C@H]2C(=O)NC(CC2CC2)C(=O)C(N)=O)C3(C)C)C(C)(C)C)CCCCC1 (mixture of isomers) | 200 nM | > 5000 nM |
| 13 nM | CC(C)[C@H](NC(=O)N[C@H](C(=O)N1C[C@H]2[C@@H]([C@H]1C(=O)NC(CC1CC1)C(=O)C(N)=O)C2(C)C)C(C)(C)C)C(=O)C1CCCCC1 (mixture of isomers) | 200 nM | > 5000 nM |
| 20 nM | CC(C)[C@H](NC(=O)N[C@H](C(=O)N1C[C@H]2[C@@H]([C@H]1C(=O)NC(CC1CC1)C(=O)C(N)=O)C2(C)C)C(C)(C)C)C(=O)C1CCC1 (mixture of isomers) | 350 nM | > 5000 nM |
| 8 nM | CC1(NC(=O)N[C@H](C(=O)N2C[C@H]3[C@@H](C2C(=O)NC(CC2CCC2)C(=O)C(N)=O)C3(C)C)C(C)(C)C)CCCCC1 (some centres not stated) | 200 nM | > 5000 nM |
